In ChEMBL document CHEMBL1156878, “New benzoxanthone derivatives as topoisomerase inhibitors and DNA cross-linkers” (Bioorg Med Chem, 2010):
Counter-ions that a name gives are not always drawn. Active and inactive are the calls of the source. No cut-off for these calls is given here.

Experiments:
[1] = target: T1, DNA topoisomerase 1 (Homo sapiens) (UniProt P11387); assay: Inhibition of human recombinant topoisomerase 1-mediated pBR322 DNA relaxation at 100 uM by gel electrophoresis
T1 sequence (whole entry): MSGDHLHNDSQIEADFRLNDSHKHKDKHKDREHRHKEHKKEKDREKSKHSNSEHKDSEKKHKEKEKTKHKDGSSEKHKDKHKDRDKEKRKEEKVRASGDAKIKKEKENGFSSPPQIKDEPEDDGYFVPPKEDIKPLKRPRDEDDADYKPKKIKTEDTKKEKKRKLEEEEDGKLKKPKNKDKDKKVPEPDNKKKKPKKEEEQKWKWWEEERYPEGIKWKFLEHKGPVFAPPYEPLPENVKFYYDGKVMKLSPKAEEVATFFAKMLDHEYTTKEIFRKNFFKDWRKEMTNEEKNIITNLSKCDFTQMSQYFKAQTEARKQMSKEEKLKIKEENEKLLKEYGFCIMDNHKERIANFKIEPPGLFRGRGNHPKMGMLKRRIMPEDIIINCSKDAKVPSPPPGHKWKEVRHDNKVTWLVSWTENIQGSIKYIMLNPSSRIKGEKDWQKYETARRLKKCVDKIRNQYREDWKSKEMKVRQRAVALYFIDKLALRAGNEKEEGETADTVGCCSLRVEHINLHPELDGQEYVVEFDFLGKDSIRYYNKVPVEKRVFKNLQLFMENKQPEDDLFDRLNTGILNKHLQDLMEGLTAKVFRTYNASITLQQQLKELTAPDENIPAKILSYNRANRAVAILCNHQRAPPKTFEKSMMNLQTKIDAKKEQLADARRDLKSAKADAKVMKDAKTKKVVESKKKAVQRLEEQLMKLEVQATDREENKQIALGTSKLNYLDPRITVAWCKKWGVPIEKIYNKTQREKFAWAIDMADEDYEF
Procedure, shortened: (§1)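 Relaxation of 100 ng supercoiled pBR322 by 0.4 units recombinant human topo I, with or without compound (20 mM DMSO stocks), at 37 °C for 30 min. Buffer: 10 mM Tris-HCl pH 7.9, 150 mM NaCl, 0.1% BSA, 1 mM spermidine, 5% glycerol. Run on 1% agarose gel in TAE at 15 V for 7 h, stained with ethidium bromide, bands quantified under UV to give inhibition ratio.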

[2] = target: DNA topoisomerase 2-alpha (Homo sapiens) (UniProt P11388); assay: Inhibition of human recombinant DNA topoisomerase 2alpha -mediated pBR322 DNA relaxation at 20 uM by gel electrophoresis
DNA topoisomerase 2-alpha (Homo sapiens), sequence (P11388 whole entry): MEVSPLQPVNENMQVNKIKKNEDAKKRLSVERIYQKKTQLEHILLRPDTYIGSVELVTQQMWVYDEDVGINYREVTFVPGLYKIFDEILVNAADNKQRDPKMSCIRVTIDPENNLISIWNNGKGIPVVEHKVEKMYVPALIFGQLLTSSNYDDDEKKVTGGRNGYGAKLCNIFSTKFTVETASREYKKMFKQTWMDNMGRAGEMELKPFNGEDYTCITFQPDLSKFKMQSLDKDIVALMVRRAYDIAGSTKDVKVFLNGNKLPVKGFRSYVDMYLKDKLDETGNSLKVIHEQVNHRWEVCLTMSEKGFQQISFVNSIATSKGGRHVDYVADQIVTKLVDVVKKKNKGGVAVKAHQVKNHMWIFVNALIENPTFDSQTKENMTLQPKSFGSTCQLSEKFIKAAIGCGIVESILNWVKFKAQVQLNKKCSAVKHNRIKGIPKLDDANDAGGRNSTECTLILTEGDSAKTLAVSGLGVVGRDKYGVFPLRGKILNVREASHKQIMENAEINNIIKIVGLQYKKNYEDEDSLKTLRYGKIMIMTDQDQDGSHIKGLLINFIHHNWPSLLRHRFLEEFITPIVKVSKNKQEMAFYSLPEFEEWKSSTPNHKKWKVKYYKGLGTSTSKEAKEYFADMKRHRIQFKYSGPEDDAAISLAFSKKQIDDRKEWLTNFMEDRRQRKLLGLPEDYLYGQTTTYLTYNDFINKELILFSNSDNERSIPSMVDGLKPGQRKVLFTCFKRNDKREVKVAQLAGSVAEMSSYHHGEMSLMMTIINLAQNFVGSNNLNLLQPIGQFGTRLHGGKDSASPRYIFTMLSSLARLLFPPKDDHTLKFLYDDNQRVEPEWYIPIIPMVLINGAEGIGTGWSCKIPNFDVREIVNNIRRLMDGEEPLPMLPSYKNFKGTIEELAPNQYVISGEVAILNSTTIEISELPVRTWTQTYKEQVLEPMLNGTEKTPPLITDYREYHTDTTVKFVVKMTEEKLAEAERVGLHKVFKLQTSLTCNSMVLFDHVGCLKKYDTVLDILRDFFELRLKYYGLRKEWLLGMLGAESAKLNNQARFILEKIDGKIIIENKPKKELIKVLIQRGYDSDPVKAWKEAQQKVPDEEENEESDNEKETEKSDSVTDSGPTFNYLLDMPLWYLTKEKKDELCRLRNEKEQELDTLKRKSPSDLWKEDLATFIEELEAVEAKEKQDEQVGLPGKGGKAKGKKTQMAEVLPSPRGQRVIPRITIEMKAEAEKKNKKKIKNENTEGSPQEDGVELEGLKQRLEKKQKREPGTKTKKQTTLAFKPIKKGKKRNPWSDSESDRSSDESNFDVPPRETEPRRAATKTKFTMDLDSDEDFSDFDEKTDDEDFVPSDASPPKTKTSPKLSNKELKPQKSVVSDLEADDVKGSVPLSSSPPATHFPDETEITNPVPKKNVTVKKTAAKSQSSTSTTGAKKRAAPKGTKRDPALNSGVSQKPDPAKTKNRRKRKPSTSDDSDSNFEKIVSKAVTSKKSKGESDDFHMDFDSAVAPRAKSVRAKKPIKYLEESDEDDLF
Procedure, shortened: (§2)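 Relaxation of 200 ng supercoiled pBR322 by 1 unit human topo IIα, with or without compound, at 30 °C for 30 min. Buffer: 10 mM Tris-HCl pH 7.9, 50 mM NaCl, 50 mM KCl, 5 mM MgCl₂, 1 mM EDTA, 1 mM ATP, 15 µg/mL BSA. Stopped with EDTA and run on 1% agarose gel in TAE at 25 V for 4 h. Band analysis gave inhibition ratio.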

[3] = target: DNA topoisomerase 2-alpha (Homo sapiens) (UniProt P11388); assay: Inhibition of human recombinant DNA topoisomerase 2alpha -mediated pBR322 DNA relaxation at 100 uM by gel electrophoresis; procedure, shortened: as §2
HeLa = assay: Cytotoxicity against human HeLa cells after 48 hrs by MTT assay; type: functional, cell-based
Procedure, shortened: (§3)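 Cells seeded at 2–4 × 10⁴ per well and held overnight at 37 °C, 5% CO₂, in medium with 10% FBS. On day 2 the medium was replaced with medium holding graded compound concentrations. Absorbance was read at 450 nm and fitted to a four-parameter logistic equation for IC₅₀. Mean ± SD of three experiments, each in triplicate.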

HL-60 = assay: Cytotoxicity against human HL60 cells after 48 hrs by MTT assay; type: functional, cell-based; settings: HL-60, 48 h; procedure, shortened: as §3
DU-145 = assay: Cytotoxicity against human DU145 cells after 48 hrs by MTT assay; type: functional, cell-based; settings: DU-145, 48 h; procedure, shortened: as §3
HT-29 = assay: Cytotoxicity against human HT-29 cells after 48 hrs […]; type: functional, cell-based; settings: HT-29, 48 h
MDA-MB-231 = assay: Cytotoxicity against human MDA-MB-231 cells after 48 hrs by MTT assay; type: functional, cell-based; settings: MDA-MB-231, 48 h
Procedure, shortened: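 Cells seeded at 2–4 × 10⁴ per well and grown overnight in medium with 10% FBS at 37 °C, 5% CO₂. Medium was then replaced with medium holding graded compound concentrations. Absorbance was read at 450 nm and IC50 fitted to a four-parameter logistic equation. Mean of three experiments run in triplicate.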

[4] = target: T1, DNA topoisomerase 1 (Homo sapiens); assay: Inhibition of human recombinant topoisomerase 1-mediated pBR322 DNA relaxation at 20 uM by gel electrophoresis; procedure, shortened: as §1
Nucleic Acid = assay: Induction of DNA cross linking in linearized pBR322 at 100 uM by alkaline gel electrophoresis; type: nucleic-acid assay; settings: Escherichia coli
Procedure, shortened: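 pBR322 was linearized with EcoRI and ethanol-precipitated, then incubated with compound for 2 h at room temperature in 10 mM Tris–HCl, 1 mM EDTA, pH 8.0. Samples ran on a denaturing 1.2% alkaline agarose gel in 50 mM NaOH, 1 mM EDTA. The gel was neutralized 1 h in 100 mM Tris, 150 mM NaCl, pH 7.6, alongside a HindIII marker.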

Row | SMILES | inhibition [1] [%] | inhibition [2] [%] | inhibition [3] [%] | IC50 (HeLa) [µM] | IC50 (HL-60) [µM] | IC50 (DU-145) [µM] | IC50 (HT-29) [µM] | IC50 (MDA-MB-231) [µM] | inhibition [4] [%] | Activity (Nucleic Acid)
1 | O=c1c2ccc3ccccc3c2oc2cc(OCC3CO3)cc(O)c12 (stereo unspecified) | 1.7 | 5.5 | 9 | > 50 | 3.67 | 2.56 | 18.9 | 0.73 | 10.6 | 
2 | CC[C@@]1(O)C(=O)OCc2c1cc1n(c2=O)Cc2cc3ccccc3nc2-1 [CAMPTOTHECIN] |  |  |  | 0.86 | 0.065 | 3.57 | 0.85 | 0.92 |  | 
3 | COc1cccc2c1C(=O)c1c(O)c3c(c(O)c1C2=O)C[C@@](O)(C(=O)CO)C[C@@H]3O[C@H]1C[C@H](N)[C@H](O)[C@H](C)O1 [DOXORUBICIN HYDROCHLORIDE] |  |  |  | 0.71 | 0.94 | 1.19 | 0.95 | 3.15 |  | 
4 | O=c1c2cc3ccccc3cc2oc2cc(OCC3CS3)cc(O)c12 (stereo unspecified) | 0.5 | 7.2 | -0 | 8.52 | 2.48 | 1.55 | 5.4 | 14.8 | -0 | 
5 | COc1cc([C@@H]2c3cc4c(cc3[C@@H](O[C@@H]3O[C@@H]5CO[C@@H](C)O[C@H]5[C@H](O)[C@H]3O)[C@H]3COC(=O)[C@H]23)OCO4)cc(OC)c1O [ETOPOSIDE] |  |  |  | 0.47 | 0.97 | 1.63 | 1.42 | 2.87 |  | 
6 | O=c1c2ccc3ccccc3c2oc2cc(OCC3CS3)cc(O)c12 (stereo unspecified) | 15.6 | -0 | 13.9 | > 50 | 22.6 | 10.8 | > 50 | > 50 | 2.5 | 
7 | O=c1c2c(O)cc(OCC3CS3)cc2oc2ccc3ccccc3c12 (stereo unspecified) | -0 | -0 | 5.3 | > 100 | 3.48 | 8.76 | 3.58 | 29.1 | 2.4 | 
8 | O=c1c2c(O)cc(OCC3CO3)cc2oc2ccc3ccccc3c12 (stereo unspecified) | -0 | -0 | 3.7 | > 100 | 2.31 | 1.4 | 0.96 | > 50 | 9.7 | 
9 | O=c1c2ccc3ccccc3c2oc2cc(OCC3CO3)cc(OCC3CO3)c12 (stereo unspecified) | 11.9 | 0.1 | 5.7 | 24.2 | 5.4 | 1.29 | 8.2 | 7.43 | -0 | Active
10 | O=c1c2cc3ccccc3cc2oc2cc(OCC3CO3)cc(O)c12 (stereo unspecified) | 13.7 | -0 | -0 | > 100 | 9.4 | 36.2 | 2.34 | 15.1 | 2.6 | 
11 | O=c1c2ccc3ccccc3c2oc2cc(OCC3CS3)cc(OCC3CS3)c12 (stereo unspecified) | 79 | 72.7 | 71.9 | 25.6 | 37 | 5.66 | > 50 | > 50 | 56.5 | 
12 | O=c1c2c(OCC3CO3)cc(OCC3CO3)cc2oc2ccc3ccccc3c12 (stereo unspecified) | 18 | -0 | 1 | 10.2 | 6.47 | 3.44 | 7.38 | > 50 | -0 | inactive
13 | O=c1c2cc3ccccc3cc2oc2cc(OCC3CO3)cc(OCC3CO3)c12 (stereo unspecified) | 12.3 | 8.9 | 60.1 | 2.19 | 5.13 | 3.01 | 0.6 | 1.64 | 8.8 | Active
14 | O=c1c2cc3ccccc3cc2oc2cc(OCC3CS3)cc(OCC3CS3)c12 (stereo unspecified) | 4.3 | 13.5 | 1.9 | 8.01 | 5.13 | 19.4 | 1.66 | 5.16 | -0 | 
15 | O=c1c2c(OCC3CS3)cc(OCC3CS3)cc2oc2ccc3ccccc3c12 (stereo unspecified) | -0 | 8.4 | 4.4 | 24.9 | 1.85 | 1.32 | 0.75 | 18.9 | -0 | 
